The values below come from paper PMC9150438 (Methods in enzymology, 2022).

One data set addresses MEK1-NL (Homo sapiens, UniProt Q02750). Put plainly: NanoBRET tracer build-up. Type of data set: binding. An outline of the steps: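 HEK293T cells at ~70% confluence were plated at 200,000 cells/mL and transfected with MEK1-NL alone, MEK1-NL plus mKSR1, or mKSR1-NL, then incubated at least 20 h at 37 °C. The Tram-bo tracer was titrated in each scenario to record BRET, giving an apparent EC50 and maximal BRET signal for each. These set the working tracer concentration above EC50.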
(Bioluminescence resonance energy transfer reports proximity on the nanometre scale.)

The next data set relates to mKSR1:MEK1 complex. The following applies: steady-state NanoBRET, 1 μM Tram-bo (Fig. 7A); ref Khan et al., 2020; cited from earlier work.
A further data set deals with BRAF (Homo sapiens, UniProt P15056). Nature of the data set: ATP-biotin probe labeling competition assay on isolated BRAF. It counts as binding. To be noted: MEK, KSR1:MEK and KSR2:MEK labeled with 2.5 μM probe (Fig. 4E).
A further data set relates to KRAS mutant cell lines. To be noted: ref Khan et al., 2020; cited from earlier work.
For the next data set, the system named is mKSR1-NL W781D. To be noted: mKSR1 W781D interface mutant (Fig. 6F); ref Khan et al., 2020; cited from earlier work.
The data set “SEC” deals with the molecule itself. Nature of the data set: SEC. In general terms: SEC sorts molecules by how far they enter the pores of the column.

MEK1-NL, sequence (Q02750 whole entry): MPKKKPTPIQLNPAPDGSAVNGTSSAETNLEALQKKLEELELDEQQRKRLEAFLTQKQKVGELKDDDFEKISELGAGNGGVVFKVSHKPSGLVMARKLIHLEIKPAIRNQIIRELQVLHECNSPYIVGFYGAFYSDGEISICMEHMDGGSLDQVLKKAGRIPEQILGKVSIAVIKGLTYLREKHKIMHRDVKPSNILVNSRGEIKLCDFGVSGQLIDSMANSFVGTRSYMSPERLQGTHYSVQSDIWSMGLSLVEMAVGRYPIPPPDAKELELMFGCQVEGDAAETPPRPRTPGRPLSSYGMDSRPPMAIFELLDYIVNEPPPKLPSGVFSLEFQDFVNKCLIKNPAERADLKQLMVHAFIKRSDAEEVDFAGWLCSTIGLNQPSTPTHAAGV
BRAF, sequence (P15056 457-717 limits assumed): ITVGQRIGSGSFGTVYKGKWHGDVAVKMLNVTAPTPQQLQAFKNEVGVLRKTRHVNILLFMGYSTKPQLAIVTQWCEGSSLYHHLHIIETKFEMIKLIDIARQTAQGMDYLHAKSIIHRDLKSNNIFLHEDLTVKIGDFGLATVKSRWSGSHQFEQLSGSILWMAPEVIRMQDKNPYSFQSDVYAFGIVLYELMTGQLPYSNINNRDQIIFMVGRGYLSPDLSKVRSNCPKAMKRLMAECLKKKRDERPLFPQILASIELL

Turning to `Cc1c(=O)n(C)c(Nc2ccc(I)cc2F)c2c(=O)n(C3CC3)c(=O)n(-c3cccc(NC(=O)CCOCCOCCNC(=O)CCc4ccc5n4[B-](F)(F)[N+]4=C(c6ccc[nH]6)C=CC4=C5)c3)c12` [Tram-bo], the “fold difference of Tram-bo EC50, MEK1-NL vs the two MEK1–mKSR1 complex scenarios” value at MEK1-NL (MEK1-NL vs mKSR1-NL and MEK1-NL coexpressed with mKSR1 (Fig. 6C)) is given as ~ 20 times. Besides, the “apparent EC50 of Tram-bo” value at MEK1-NL (NanoBRET build-up curves (Fig. 6C)) is on record as “in the nanomolar range”.
Take `O=C(c1ccc(F)c(F)c1Nc1ccc(I)cc1F)N1CC(O)([C@@H]2CCCCN2)C1` [cobimetinib]: the “apparent IC50 on free MEK1 compared with the mKSR1:MEK1 complex” value in the data set with mKSR1:MEK1 complex is reported as “more potent binding to the complex”.
`CC(C)(C)c1nc(-c2cccc(NS(=O)(=O)c3c(F)cccc3F)c2F)c(-c2ccnc(N)n2)s1` [dabrafenib]: at BRAF, the “inhibitor specificity in ATP-biotin competition assay” value is reported as “BRAF-specific inhibition”.
As for `CNS(=O)(=O)Nc1cccc(-n2c(=O)n(C3CC3)c(=O)c3c(Nc4ccc(I)cc4F)n(C)c(=O)c(C)c32)c1` [trametiglue], in the data set on KRAS mutant cell lines, the “potency of growth inhibition relative to trametinib and other MEKi including CH5126766” value is reported as “markedly enhanced”.
With `CC(=O)Nc1cccc(-n2c(=O)n(C3CC3)c(=O)c3c(Nc4ccc(I)cc4F)n(C)c(=O)c(C)c32)c1` [trametinib], the “dose-response in KSR-NL assay with W781D mutant” value with mKSR1-NL W781D is “loss of a Trametinib dose-response”.

B1: KSR1 pseudokinase domain [residues 591–899] (domain or fragment, human, UniProt Q8IVT5 591-899, looked up)
chain: PISRKASQTSVYLQEWDIPFEQVELGEPIGQGRWGRVHRGRWHGEVAIRLLEMDGHNQDHLKLFKKEVMNYRQTRHENVVLFMGACMNPPHLAIITSFCKGRTLHSFVRDPKTSLDINKTRQIAQEIIKGMGYLHAKGIVHKDLKSKNVFYDNGKVVITDFGLFGISGVVREGRRENQLKLSHDWLCYLAPEIVREMTPGKDEDQLPFSKAADVYAFGTVWYELQARDWPLKNQAAEASIWQIGSGEGMKRVLTSVSLGKEVSEILSACWAFDLQERPSFSLLMDMLEKLPKLNRRLSHPGHFWKSADI
On to B1, for which the binding result in the data set “SEC” is on record as “binds”.
